Laboratory results reported in ChEMBL document CHEMBL4130397, “Tulongicin, an Antibacterial Tri-Indole Alkaloid from a Deep-Water Topsentia sp. Sponge” (J Nat Prod, 2017).
In brackets after ≈: the same amount, converted by molar mass.

Assays:
Staphylococcus aureus = assay: Antibacterial activity against Staphylococcus aureus ATCC 29213 by CLSI method; type: functional
Summary of the method: (§1)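 Broth MIC per CLSI guidelines against ATCC strains; each compound tested in duplicate in at least two independent experiments; top concentration tested 100 μg/mL.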

Escherichia coli = assay: Antibacterial activity against Escherichia coli ATCC 25922 by CLSI method; type: functional; summary of the method: as §1
[1] = test system: Human immunodeficiency virus 1; assay: Antiviral activity against ENV pseudotyped CCR5-tropic HIV1 isolate YU2 infected in human TZM-bl cells after 24 hrs by luciferase reporter gene assay; type: functional, organism-based; conditions: Human immunodeficiency virus 1, isolate YU2, TZM-bl
[2] = test system: Human immunodeficiency virus 1; assay: Antiviral activity against ENV pseudotyped CXCR4-tropic HIV1 HxB2 infected in human TZM-bl cells after 24 hrs by luciferase reporter gene assay; type: functional, organism-based; conditions: Human immunodeficiency virus 1, M:B_HXB2R
BSC-1 = assay: Cytotoxicity against African green monkey BSC1 cells; type: cell-based; conditions: Chlorocebus aethiops
HCT-116 = assay: Cytotoxicity against human HCT116 cells; type: cell-based

Molecule: Cc1onc(-c2ccccc2)c1C(=O)N[C@@H]1C(=O)N2[C@@H]1SC(C)(C)[C@@H]2C(=O)O [OXACILLIN]
- MIC (Staphylococcus aureus): 0.25 µg/mL (≈ 0.623 µM)

Molecule: Brc1ccc2c(C(C3=NC[C@H](c4c[nH]c5cc(Br)ccc45)N3)c3c[nH]c4cc(Br)ccc34)c[nH]c2c1
- MIC (Staphylococcus aureus): 1.2 µg/mL (≈ 1.8 µM)
- MIC (Escherichia coli): > 100 µg/mL
- IC50 [1]: 3.9 µM
- IC50 [2]: 2.7 µM
- IC50 (BSC-1): 46 µM
- IC50 (HCT-116): 10 µM

Molecule: GENTAMICIN
- MIC (Escherichia coli): 1 µg/mL

Molecule: O[C@H](C1=NC[C@H](c2c[nH]c3cc(Br)ccc23)N1)c1c[nH]c2cc(Br)ccc12
- MIC (Staphylococcus aureus): 3.7 µg/mL (≈ 7.58 µM)
- MIC (Escherichia coli): 100 µg/mL (≈ 205 µM)
- IC50 [1]: 3.5 µM
- IC50 [2]: 4.5 µM
- IC50 (BSC-1): 93 µM
- IC50 (HCT-116): 16 µM

Molecule: O=C(C1=NC[C@H](c2c[nH]c3cc(Br)ccc23)N1)c1c[nH]c2cc(Br)ccc12
- MIC (Staphylococcus aureus): 1.1 µg/mL (≈ 2.26 µM)
- MIC (Escherichia coli): > 100 µg/mL
- IC50 [1]: 9.5 µM
- IC50 [2]: 12 µM
- IC50 (BSC-1): 31 µM
- IC50 (HCT-116): 27 µM
